Source: PMC12311552 (Molecular Metabolism, 2025)
Numbered stars: 1 amine (or outer) side, 2 acyl side, 3 side chain; on linkers, the order of the positions; unused ones are H or OH. Side chains are listed from the residue outwards. Peptide text beside a SMILES is read from it. * marks the point of attachment. Cy5(nonsulfonated) = CN1C(=CC=CC=CC2=[N+](CCCCCC(=O)*)c3ccccc3C2(C)C)C(C)(C)c2ccccc21; C18 diacid = O=C(O)CCCCCCCCCCCCCCCCC(=O)*; γGlu = O=C(O)[C@H](CCC(=O)[*:2])N[*:1]; Isovaleryl = CC(C)CC(=O)*; AEEA = NCCOCCOCC(=O)O

Legend:
human NPY1R = target: T1, human NPY1R (Homo sapiens, UniProt P25929); experiment: Competitive radioligand binding, membrane preparations, 125I-PYY1–36; settings: up to 1 μM
T1 sequence (P25929 1-384): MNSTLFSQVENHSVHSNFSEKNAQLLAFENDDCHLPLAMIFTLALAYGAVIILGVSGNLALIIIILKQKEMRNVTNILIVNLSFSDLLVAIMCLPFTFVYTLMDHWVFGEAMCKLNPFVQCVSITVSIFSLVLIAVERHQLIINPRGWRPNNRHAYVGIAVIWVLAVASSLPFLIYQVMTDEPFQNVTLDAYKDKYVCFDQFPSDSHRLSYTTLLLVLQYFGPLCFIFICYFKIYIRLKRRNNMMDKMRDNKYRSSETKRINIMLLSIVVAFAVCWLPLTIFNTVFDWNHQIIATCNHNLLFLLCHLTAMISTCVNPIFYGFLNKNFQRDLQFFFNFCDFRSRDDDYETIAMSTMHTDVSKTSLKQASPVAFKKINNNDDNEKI

human NPY4R = human NPY4R (Homo sapiens, UniProt P50391); experiment: Competitive radioligand binding, membrane preparations, 125I-PP; settings: up to 1 μM
human NPY4R, sequence (P50391 whole entry): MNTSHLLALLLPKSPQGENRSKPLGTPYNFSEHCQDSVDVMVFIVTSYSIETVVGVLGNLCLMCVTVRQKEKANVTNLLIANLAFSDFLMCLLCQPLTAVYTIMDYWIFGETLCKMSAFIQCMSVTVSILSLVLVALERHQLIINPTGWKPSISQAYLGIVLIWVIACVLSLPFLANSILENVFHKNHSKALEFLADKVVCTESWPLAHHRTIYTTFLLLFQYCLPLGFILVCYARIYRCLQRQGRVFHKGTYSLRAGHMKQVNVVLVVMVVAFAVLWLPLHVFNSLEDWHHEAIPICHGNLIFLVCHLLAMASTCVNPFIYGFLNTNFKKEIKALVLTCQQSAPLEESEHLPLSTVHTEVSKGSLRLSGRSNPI

[1] = Pharmacokinetic study in mice; assay type: in vivo; settings: male, NMRI, mouse, plasma, sc, 30 nmol/kg
Outline: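 Male NMRI mice got a single dose of 30 nmol/kg, IV (N = 2) or SC (N = 3), in 50 mM phosphate pH 7.0 with 5% mannitol at 5 mL/kg. Plasma was sampled at several times after dosing, stored at -20 °C, and quantified by LC-MS/MS.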

[2] = Pharmacokinetic study in dogs; assay type: in vivo; settings: male, beagle, dog, plasma, sc, 5 nmol/kg
Outline: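 Male beagles were dosed once, IV 1.25 nmol/kg (N = 2) or SC 5 nmol/kg (N = 3). Plasma was sampled at several times after dosing, stored at -20 °C, and assayed by LC-MS/MS.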

male NMRI mice = experiment: Acute food intake in lean mice; assay type: in vivo, mouse
Outline: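 Males, 5 weeks old on arrival, 4/cage, lights off 3 PM, chow ad libitum. Randomised by bodyweight (n = 7–8/group) with a vehicle group (50 mM phosphate pH 7.0, 5% mannitol; 5 mL/kg). Fasted from 6 h before night, dosed SC once 1 h before dark. Hourly food intake over 24 h as % of vehicle mean. ED50 by nonlinear fit.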

male C57BL/6JRj mice = experiment: Acute gastric emptying in lean mice; assay type: in vivo, mouse
Outline: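 Males aged 9–10 weeks were fasted 8.5 h, then a basal blood glucose sample was taken for randomisation. After a further 30 min fast they got one SC dose. At 3 h, glucose 2 g/kg plus acetaminophen 100 mg/kg was gavaged (10 mL/kg). Blood acetaminophen and glucose were measured pre-load (20 min) and at 10, 30 and 60 min post-load. Gastric emptying was read as change in acetaminophen exposure.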

diet-induced obese mice = experiment: Subchronic, repeated dose study in diet-induced obese mice; assay type: in vivo, mouse; settings: DIO mice
[3] = test system: Diet-induced obese (DIO) male C57BL6/J mice; experiment: 3D whole-brain c-Fos imaging; assay type: in vivo, mouse; settings: 8 nmol/kg, 4 h after dosing
Outline: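 Perfused 4 h post-dose. Brains were c-Fos immunolabelled, iDISCO+-cleared and imaged whole by light-sheet microscopy. c-Fos+ cells were atlas-mapped and counted per region, with region-wise statistics against vehicle.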

cynomolgus monkeys = experiment: Cardiovascular study in cynomolgus monkeys; assay type: in vivo, cynomolgus monkey; settings: subcutaneous supratherapeutic doses
[4] = test system: Chow-fed male C57BL/6JRj mice; experiment: 3D whole-brain imaging by light-sheet fluorescence microscopy; assay type: in vivo, mouse; settings: single s.c. dose 100 nmol/kg; SFO, AP, ME, choroid plexus, ARH
Outline: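 Chow-fed males (n = 8/group) got one SC dose of unlabelled test compound or a Cy5-labelled analogue (Lys10), each 100 nmol/kg, and were killed at 6 h. Competition group: unlabelled 100 nmol/kg SC at 0, 8 and 24 h, labelled analogue 1 h later, killed after 1 h. Tongue was positive control. Tissue was perfusion-fixed, cleared and light-sheet imaged, giving atlas-aligned regional mean fluorescence (CVOs, ARH).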

human NPY2R (human) = human NPY2R (human) (UniProt P49146); experiment: radioligand binding
human NPY2R (human), sequence (P49146 whole entry): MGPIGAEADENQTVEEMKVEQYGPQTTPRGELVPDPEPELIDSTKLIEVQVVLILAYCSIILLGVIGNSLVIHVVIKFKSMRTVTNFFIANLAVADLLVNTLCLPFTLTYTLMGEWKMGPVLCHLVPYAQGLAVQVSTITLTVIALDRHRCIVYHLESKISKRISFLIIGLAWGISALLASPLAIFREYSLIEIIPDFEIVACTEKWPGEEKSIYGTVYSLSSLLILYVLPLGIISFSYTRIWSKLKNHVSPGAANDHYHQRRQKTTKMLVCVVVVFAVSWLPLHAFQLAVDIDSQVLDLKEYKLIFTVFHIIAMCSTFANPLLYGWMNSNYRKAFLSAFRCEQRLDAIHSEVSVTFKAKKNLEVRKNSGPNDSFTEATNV

Question: For CC[C@H](C)[C@H](NC(=O)[C@H](CCC(=O)O)NC(=O)[C@H](CCC(=O)O)NC(=O)[C@@H]1CCCN1C(=O)[C@H](CO)NC(=O)[C@H](C)NC(=O)[C@H](CC(=O)O)NC(=O)[C@H](CCC(=O)O)NC(=O)[C@H](CCC(=O)O)NC(=O)[C@@H]1CCCN1C(=O)[C@H](CCCCNC(=O)COCCOCCNC(=O)COCCOCCNC(=O)CC[C@H](NC(=O)CCCCCCCCCCCCCCCCC(=O)O)C(=O)O)NC(=O)[C@H](C)NC(=O)[C@@H]1CCCN1C(=O)[C@H](C)NC(=O)CC(C)C)C(=O)N[C@@H](CCC(N)=O)C(=O)N[C@@H](CCCNC(=N)N)C(=O)N[C@@H](Cc1ccc(O)cc1)C(=O)N[C@@H](Cc1ccc(O)cc1)C(=O)N[C@H](C(=O)N[C@@H](CO)C(=O)N[C@@H](CC(C)C)C(=O)N[C@@H](CCCNC(=N)N)C(=O)N[C@@H](Cc1c[nH]cn1)C(=O)N[C@@H](Cc1ccc(O)cc1)C(=O)N[C@@H](Cc1ccc(O)cc1)C(=O)N[C@@H](CC(N)=O)C(=O)N[C@@H](Cc1c[nH]c2ccccc12)C(=O)N[C@@H](CC(C)C)C(=O)N[C@H](C(=O)N[C@@H](CCCNC(=N)N)C(=O)N[C@@H](CCC(N)=O)C(=O)N[C@@H](CCCNC(=N)N)C(=O)N[C@@H](Cc1ccc(O)cc1)C(N)=O)[C@@H](C)O)C(C)C [BI 1820237], which “binding to human NPY subtype 1” value (human NPY1R) is on record?
Answer: no binding was detected

Question: And the “binding to human NPY subtype 4” value (human NPY4R)?
Answer: no binding was detected

Question: And the Tmax [1]?
Answer: 3 h

Question: What about the MRT [2] of the same compound?
Answer: 103 h

Question: And the “Emax, inhibition of food intake over 24 h” value (male NMRI mice; at the maximal tested dose of 100 nmol/kg)?
Answer: ~85%

Question: And the “ED50, inhibition of food intake over 24 h” value (male NMRI mice; single subcutaneous dose)?
Answer: 14 nmol/kg

Question: What about the “ED50, reduction of gastric emptying” value (male C57BL/6JRj mice; lean mice, single dose, acetaminophen exposure) of the same compound?
Answer: ~2 nmol/kg

Question: What about the Glucose excursion (male C57BL/6JRj mice; oral glucose 2 g/kg, same experiment) of the same compound?
Answer: not affected

Question: What about the “weight of the epididymal adipose tissue compared with the vehicle group” value (diet-induced obese mice; study end, BI 1820237 1 nmol/kg alone or with survodutide 7.5 nmol/kg) of the same compound?
Answer: did not reduce

Question: And the “food intake reduction on Day 1, 24 h post-dosing” value (“food intake reduction” for short) (diet-induced obese mice; 3 nmol/kg once daily s.c.)?
Answer: 18%

Question: What about the “food intake reduction” value (diet-induced obese mice; 10 nmol/kg once daily s.c.) of the same compound?
Answer: 59%

Question: What about the “maximal bodyweight-lowering effect (reduction)” value (diet-induced obese mice; 30 nmol/kg at Day 5 of dosing) of the same compound?
Answer: 9%

Question: What about the “food intake reduction” value (diet-induced obese mice; 30 nmol/kg once daily s.c.) of the same compound?
Answer: 71%

Question: And the “bodyweight reduction at the end of the study (non-significant)” value (diet-induced obese mice; 30 nmol/kg once daily, 4 weeks)?
Answer: 2%

Question: What about the “food intake after 4–5 days of dosing” value (diet-induced obese mice; 100 nmol/kg once daily) of the same compound?
Answer: higher than the food intake in the vehicle group

Question: And the “food intake reduction” value (diet-induced obese mice; 100 nmol/kg once daily s.c.)?
Answer: 56%

Question: And the “food intake after 4–5 days of dosing” value (diet-induced obese mice; 3, 10 and 30 nmol/kg once daily)?
Answer: returned to the level of the vehicle-treated group

Question: And the “effect on bodyweight at the end of the study” value (diet-induced obese mice; other doses (3, 10, 100 nmol/kg) once daily, 4 weeks)?
Answer: no effect

Question: What about the “whole-brain c-Fos expression compared with vehicle” value [3] of the same compound?
Answer: little or no difference

Question: And the emesis (cynomolgus monkeys)?
Answer: induced emesis

Question: For CC[C@H](C)[C@H](NC(=O)[C@H](CCC(=O)O)NC(=O)[C@H](CCC(=O)O)NC(=O)[C@@H]1CCCN1C(=O)[C@H](CO)NC(=O)[C@H](C)NC(=O)[C@H](CC(=O)O)NC(=O)[C@H](CCCCNC(=O)CCCCC[N+]1=C(C=CC=CC=C2N(C)c3ccccc3C2(C)C)C(C)(C)c2ccccc21)NC(=O)[C@H](CCC(=O)O)NC(=O)[C@@H]1CCCN1C(=O)[C@H](CCCCNC(=O)COCCOCCNC(=O)COCCOCCNC(=O)CC[C@H](NC(=O)CCCCCCCCCCCCCCCCC(=O)O)C(=O)O)NC(=O)[C@H](C)NC(=O)[C@@H]1CCCN1C(=O)[C@H](C)NC(=O)CC(C)C)C(=O)N[C@@H](CCC(N)=O)C(=O)N[C@@H](CCCNC(=N)N)C(=O)N[C@@H](Cc1ccc(O)cc1)C(=O)N[C@@H](Cc1ccc(O)cc1)C(=O)N[C@H](C(=O)N[C@@H](CO)C(=O)N[C@@H](CC(C)C)C(=O)N[C@@H](CCCNC(=N)N)C(=O)N[C@@H](Cc1c[nH]cn1)C(=O)N[C@@H](Cc1ccc(O)cc1)C(=O)N[C@@H](Cc1ccc(O)cc1)C(=O)N[C@@H](CC(N)=O)C(=O)N[C@@H](Cc1c[nH]c2ccccc12)C(=O)N[C@@H](CC(C)C)C(=O)N[C@H](C(=O)N[C@@H](CCCNC(=N)N)C(=O)N[C@@H](CCC(N)=O)C(=O)N[C@@H](CCCNC(=N)N)C(=O)N[C@@H](Cc1ccc(O)cc1)C(N)=O)[C@@H](C)O)C(C)C [BI 3005788] (Isovaleryl-APAK([AEEA-AEEA-γGlu-C18 diacid])PEK(Cy5(nonsulfonated))DASPEEIQRYYVSLRHYYNWLTRQRY-NH2; N-terminus and C-terminus assumed), which “lowering of food intake up to 6 h post-dosing” value (male NMRI mice; acute dose 100 nmol/kg, Fig. S3a–b) is on record?
Answer: comparable with BI 1820237 dosed at 30 nmol/kg

Question: What about the “fluorescence signal distribution in the mouse brain” value [4] of the same compound?
Answer: accumulated in 5 circumventricular organs

Question: Which Ki (human NPY2R (human)) does the source give for BI 1820237 (peptide) here?
Answer: 0.82 nM

Question: For survodutide [reference compound], which “bodyweight lowering versus baseline” value (diet-induced obese mice; after 28 days, survodutide 7.5 nmol/kg) is on record?
Answer: 17%

Question: And the “bodyweight lowering compared with the vehicle group” value (diet-induced obese mice; after 28 days, survodutide 7.5 nmol/kg alone or with 1 nmol/kg BI 1820237)?
Answer: 21%

Question: And the lean mass (diet-induced obese mice; survodutide alone, or with 3 nmol/kg BI 1820237 at study start or 1 nmol/kg at Day 8)?
Answer: No significant change
